Rtt109 Vps75: C. albicans Rtt109 histone acetyltransferase inhibition | Q5AAJ8 | purified Rtt109/Vps75, ThioGlo CoA-SH fluorescence, 4 h | inhibition, % at 34.9 µM | 0.16% of 330,000 active;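 active means inhibition of at least 50% in every replicate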
ARFGAP1 inhibitor: rat ARFGAP1 inhibition | AID 651572 | Arfgap1-stimulated ARF1 GTP hydrolysis, GDP FP detection | Q62848 | inhibition, % at 16.5 µM | 0.26% of 360,000 active;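 active means inhibition above a per-plate limit, mean inhibition of low control wells plus 3 SD, cut at about 25% in these data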
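material = rat Arfgap1 catalytic domain, aa 1-136 | also added = human ARF1(Δ1-17)-GTP substrate | compound dosing = one concentration, 16.5 µM, DMSO 1.26% | times = GTP hydrolysis reaction 2 h at 25 °C | measured by = FP, GDP Alexa 633 tracer displaced from anti-GDP antibody, 620/688 nm | evaluation = percent inhibition of Arfgap1-stimulated GTP hydrolysis | replication = single well per compound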
Efflux pump mplx: blocks antifungal efflux pumps in multiplex yeast assay; S. cerevisiae Candida pump triplex, Nile Red efflux; inhibition, % at 10 µM; 0.44% of 330,000 active;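 active means plate passing quality check with inhibition over a set limit, or well fluorescence over plate mean plus 4 SD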;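 further: Nile Red retained in pooled yeast measured as flow cytometry median fluorescence; higher means more Nile Red kept so more efflux inhibition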
FGF22 binding: FGF22 (human) thermal shift binding; Q9HCT0; recombinant FGF22 thermal shift, SYPRO orange fluorescence; percent of sucrose octasulfate shift, DMSO zero; activity (Tm shift, normalised), % at 9.99 µM; 1.5% of 340,000 active; AID 651658;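 active means mean Tm shift, scaled 0 neutral to 100 positive control, at about 1.3% or above, every replicate too, limit read from the data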
ASAP1 GAP inh: inhibitors of human ASAP1 ArfGAP activity; AID 624377; inhibition, % at 16.5 µM; 0.19% of 360,000 active; ASAP1-stimulated ARF1 GTP hydrolysis, GDP FP detection; Q9ULH1; in the data active means inhibition above about 25%
Target sequence (Q9ULH1 325-724 limits assumed): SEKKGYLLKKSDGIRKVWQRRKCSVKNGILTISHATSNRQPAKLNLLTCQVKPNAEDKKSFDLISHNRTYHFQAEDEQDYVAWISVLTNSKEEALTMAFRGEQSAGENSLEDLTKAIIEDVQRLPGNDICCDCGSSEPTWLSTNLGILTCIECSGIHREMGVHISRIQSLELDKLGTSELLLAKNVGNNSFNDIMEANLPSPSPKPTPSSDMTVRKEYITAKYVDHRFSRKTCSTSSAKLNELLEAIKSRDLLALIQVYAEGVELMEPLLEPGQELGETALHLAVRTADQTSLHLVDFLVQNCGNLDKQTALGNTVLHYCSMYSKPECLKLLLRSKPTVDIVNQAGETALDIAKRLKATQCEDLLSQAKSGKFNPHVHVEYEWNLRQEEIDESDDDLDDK
A number is an active result; . = inactive; / = no result given. This is a sample that favours compounds with a hit; in the whole collection about 1.9% have one here.

SMILES | Rtt109 Vps75 | ARFGAP1 inhibitor | Efflux pump mplx | FGF22 binding | ASAP1 GAP inh
Clc1cccc(Cc2c(-c3ccco3)nc3ccc(Cl)cn23)c1 | / | . | / | 1.7 | .
O=C(CNC(=O)c1ccc(Br)o1)NC12CC3CC(CC(C3)C1)C2 | 58 | . | . | . | .
CCOC(=O)Cc1csc(NC(=O)c2ccc(F)cc2)n1 | . | . | . | . | .
C[C@H]1CN([C@@H](C)CO)C(=O)c2cccc(NC(=O)c3ccncc3)c2O[C@@H]1CN(C)Cc1ccc(C(F)(F)F)cc1 | / | / | / | 16.6 | /
NS(=O)(=O)c1ccc(NC(=O)C(Sc2ccccc2)c2ccccc2)cc1 (configuration not stated) | . | . | . | 1.4 | .
CCC(C)N1C(=O)/C(=C/c2c(NCCCOC(C)C)nc3c(C)cccn3c2=O)SC1=S (configuration not stated) | . | . | 0.8 | / | .
CC(C)n1ncc2c(C(=O)Nc3ccc(S(C)(=O)=O)cc3)cc(C3CC3)nc21 | . | . | . | . | .
CC(C)CNC(=O)c1cc([N+](=O)[O-])ccc1N1CCCCC1 | . | . | . | 43.2 | .
CC(C)N(C(=O)CSc1nnnn1-c1ccc2c(c1)OCO2)C(C)C | . | . | . | . | .
CCc1nnc(NC(=O)CN2CCN(Cc3cccc(Cl)c3)CC2)s1 | . | . | . | . | .
Cc1ccccc1NC(=O)c1cc([N+](=O)[O-])ccc1NCCN1C(=O)CCC1=O | . | . | . | 43 | .
CC(=O)N1N=C(c2ccncc2)OC12CCCCCC2 | . | . | . | . | .
NS(=O)(=O)c1ccc(CCNC(=O)c2cc(-c3ccco3)nc3ccccc23)cc1 | . | . | . | 6.2 | .
CN(C(=O)/C(N=Nc1cccc(C(F)(F)F)c1)=C(\O)C(F)(F)F)c1ccccc1 | . | . | . | / | .
COC(=O)C1=C(C)N(Cc2ccccc2C(F)(F)F)C(=NCc2cccc(C(F)(F)F)c2)NC1c1ccc(C(F)(F)F)cc1 (configuration not stated) | / | . | / | . | .
CN(C)c1nn2c(-c3ccccc3)nnc2o1 | / | . | / | 43.2 | .
COc1ccc(-n2c(C)c(C)c3c(NCCN(C)C)ncnc32)cc1 | . | . | . | . | .
CC1CCCCN1C(=O)c1c(Cl)cnn1C (configuration not stated) | . | . | . | . | .
CN1C(=O)c2cc(NC(=O)c3cscn3)ccc2OC[C@@H]2O[C@H](CC(=O)N3CCOCC3)CC[C@H]21 | / | / | / | . | /
O=C(O)CSc1nnc(Nc2ccccc2)n1-c1ccccc1 | . | . | . | 44 | .
O=C1Cc2ccccc2Sc2c(OCCN3CCCCC3)cccc21 | 55.0 | . | . | / | .
Cc1c(NS(=O)(=O)c2ccc(Cl)c(C(=O)OCC(=O)NCc3ccco3)c2)c(=O)n(-c2ccccc2)n1C | . | . | . | 44.0 | .
C[C@@H]1CN([C@H](C)CO)S(=O)(=O)c2ccc(C#CCC3CCCC3)cc2O[C@H]1CN(C)C(=O)c1cnccn1 | / | / | / | . | /
CS(=O)(=O)c1ccc(Cl)c(NC(=O)COC(=O)CNC(=O)c2ccccc2)c1 | . | . | . | 44 | .
CCC(=O)Nc1nc(CC(=O)Nc2ccccc2OC)cs1 | . | . | . | / | .
SMILES | Rtt109 Vps75 | ARFGAP1 inhibitor | Efflux pump mplx | FGF22 binding | ASAP1 GAP inh
CC(C)c1ccccc1NC(=O)c1cnccn1 | . | . | . | / | .
Cc1cc(=O)[nH]c(/N=C(\N)Nc2ccc3c(c2)OCCO3)n1 | . | . | . | 44 | .
Clc1nc(Nc2ccc(N3CCOCC3)cc2)c2ccccc2n1 | . | . | . | 43.4 | .
Cc1[nH]c(=O)[nH]c(=O)c1NC(=O)c1ccc(OC(C)C)cc1 | . | . | . | . | .
CCN1/C(=C2\C(=O)N(c3ccccc3)N=C2C)C=Cc2cc(C)ccc21 | . | . | . | 43.1 | .
CCOC(=O)/C=C(\C)N1N=C(c2ccccc2)CC1c1ccccc1 (configuration not stated) | . | . | . | 43 | .
COc1cccc(C(=O)N2CCN(C(=O)c3cccc(F)c3)CC2)c1 | . | . | . | / | .
Cc1onc(C(=O)NN)c1C(=O)Nc1ncc(C(F)(F)F)cc1Cl | . | . | . | 43 | .
CC(=O)C(C(C)=O)C1(O)C(=O)c2ccccc2C1=O | . | 32 | . | . | 27
Cc1ccc(CNC(=O)CCCC(=O)Nc2cc(C)on2)cc1 | . | . | . | 43.1 | .
COCC(=O)N(C)C[C@@H]1Oc2cc(-c3cncnc3)ccc2S(=O)(=O)N([C@@H](C)CO)C[C@@H]1C | / | / | / | . | /

Compound activity as filed in PubChem BioAssay.
